Measured values as given in ChEMBL document CHEMBL1124084, “Studies on scavengers of active oxygen species. 1. Synthesis and biological activity of 2-O-alkylascorbic acids” (J Med Chem, 1988).
pIC50: −log10 of the molar value.

Key:
[1] = Reducing activity determined by the use of stable radical alpha,alpha-di-phenyl-beta-picrylhydrazyl (DPPH); design: concentration or dose not given beside the values
Rattus norvegicus [2] = test: Effect of AOS scavenger on premeture ventricular complexes PVCs, arrhythmias induced by ischemia-reperfusion in anesthetized rat, duration at 10 mg/kg; assay type: functional, Cardiac ventricle
Rattus norvegicus [3] = test: Effect of AOS scavenger on ventricular fibrillation (VF),arrhythmias induced by ischemia-reperfusion in anesthetized rat, duration at 10 mg/kg; assay type: functional, Cardiac ventricle
Rattus norvegicus [4] = species: Rattus norvegicus; test: Antilipid peroxidation was determined; assay type: functional
Method in brief: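 Rat brain lipid peroxidation: brains from male SD rats (12 weeks old), exsanguinated under pentobarbital anaesthesia, homogenized to 5% in phosphate buffer pH 7.4. Homogenate incubated with test drug at 37 °C for 1 h. Lipid peroxide quantified by the thiobarbituric acid method.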

Rattus norvegicus [5] = test: Effect of AOS scavenger on ventricular tachycardia (VT), arrhythmias induced by ischemia-reperfusion in anesthetized rat at requency, times 10 mg/kg; assay type: functional, Cardiac ventricle
Rattus norvegicus [6] = species: Rattus norvegicus; test: Inhibition of lipid peroxidation was determined with rat brain tissue homogenates; assay type: functional
Method in brief: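 Brains excised from male SD rats (12 weeks), exsanguinated under pentobarbital anesthesia; 5% homogenate in phosphate buffer pH 7.4 incubated with test drug 1 h at 37 °C; lipid peroxide quantified by thiobarbituric acid method.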

Rattus norvegicus [7] = test: Effect of AOS scavenger on ventricular fibrillation (VF),arrhythmias induced by ischemia-reperfusion in anesthetized rat, incidence at 10 mg/kg; 2/7; assay type: functional, Cardiac ventricle
Rattus norvegicus [8] = test: Effect of AOS scavenger on ventricular tachycardia (VT),arrhythmias induced by ischemia-reperfusion in anesthetized rat, duration at 10 mg/kg; assay type: functional, Cardiac ventricle
Rattus norvegicus [9] = test: Effect of AOS scavenger on ventricular fibrillation (VF), arrhythmias induced by ischemia-reperfusion in anesthetized rat, frequency, times at 10 mg/kg; assay type: functional, Cardiac ventricle

CCCCCCCCCCCCCCOC1=C(O)OC(C(O)CO)C1=O (centres undefined)
Reducing activity [1]: 95.4%
Activity (Rattus norvegicus [2]): <3.5 min
Duration (Rattus norvegicus [3]): 10.1 s
Antilipid peroxidation (Rattus norvegicus [4]): 54.8%
Frequency (Rattus norvegicus [5]): <2.6
pIC50 (Rattus norvegicus [6]): 5.13
Incidence (Rattus norvegicus [7]): 2 N
Duration (Rattus norvegicus [8]): 12.9 s
Frequency (Rattus norvegicus [9]): <0.6
